Experimental data: ChEMBL document CHEMBL4145646, “Macrophilones from the Marine Hydroid Macrorhynchia philippina Can Inhibit ERK Cascade Signaling” (J Nat Prod, 2018)
The source made the active and inactive calls. No cut-off for these calls is given here.

Experiments:
COLO 205 [1] = test: Growth inhibition of human COLO205 cells harboring B-Raf V600E mutant after 48 hrs by sulforhodamine B assay; type: functional, cell-based
Outline: (§1)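 Tested in the NCI-60 human tumor cell line screen as DMSO solutions. Results analyzed with CellMiner bioinformatics tools.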

Malme-3M = test: Growth inhibition of human MALME-3M cells harboring B-Raf V600E mutant after 48 hrs by sulforhodamine B assay; type: functional, cell-based; outline: as §1
SK-MEL-5 = test: Growth inhibition of human SK-MEL-5 cells harboring B-Raf V600E mutant after 48 hrs by sulforhodamine B assay; type: functional, cell-based; outline: as §1
MDA-MB-435 = test: Growth inhibition of human MDA-MB-435 cells harboring B-Raf V600E mutant after 48 hrs by sulforhodamine B assay; type: functional, cell-based; outline: as §1
[2] = molecular target: Serine/threonine-protein kinase B-raf (Homo sapiens) (UniProt P15056); test: Inhibition of B-Raf (unknown origin) at 10 uM using inactive MEK as substrate pretreated for 20 mins followed by substrate addition and measured after 30 mins in presence of [gamma32P]ATP by autoradiography
[3] = molecular target: RAF proto-oncogene serine/threonine-protein kinase (Homo sapiens) (UniProt P04049); test: Inhibition of C-Raf (unknown origin) at 10 uM using inactive MEK as substrate pretreated for 20 mins followed by substrate addition and measured after 30 mins in presence of [gamma32P]ATP by autoradiography
[4] = molecular target: Dual specificity mitogen-activated protein kinase kinase 1 (Homo sapiens) (UniProt Q02750); test: Inhibition of wild-type MEK1 (unknown origin) at 10 uM using inactive ERK2 as substrate pretreated for 20 mins followed by substrate addition and measured after 30 mins in presence of [gamma32P]ATP by autoradiography
Homo sapiens = organism: Homo sapiens; test: Inhibition of ERK (unknown origin)
COLO 205 [5] = test: Down regulation of total ERK level in human COLO205 cells harboring B-Raf V600E mutant at 1 to 10 uM measured after 18 hrs by Western blot analysis; type: functional, cell-based
Outline: (§2)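 Colo205 cells grown at 37 °C, 5% CO2 in RPMI-1640 with 10% FBS and 2 mM L-glutamine. Compounds added in DMSO (final 0.1% v/v), vehicle-only controls. Cells washed twice in ice-cold PBS, lysed in RIPA buffer (pH 8.0, with protease and phosphatase inhibitors). Lysates clarified, equalized for protein, then immunoblotted for B-Raf, C-Raf, ERK2, MEK1, pS217/221-MEK and pT202/Y204-ERK.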

[6] = molecular target: T1, Dual specificity mitogen-activated protein kinase kinase; MEK1/2 (Homo sapiens) (UniProt P36507+Q02750); test: Increase in MEK phosphorylation in human COLO205 cells harboring B-Raf V600E mutant at 1 uM after 18 hrs by Western blot analysis; type: cell-based; outline: as §2
[7] = test system: Serine/threonine-protein kinase B-raf (Homo sapiens), P15056 [V600E]; test: Increase in ERK phosphorylation in human COLO205 cells harboring B-Raf V600E mutant at 1 uM after 18 hrs by Western blot analysis; type: cell-based; outline: as §2
COLO 205 [8] = test: Effect on total B-Raf level in human COLO205 cells harboring B-Raf V600E mutant at 1 to 10measured after 18 hrs by Western blot analysis; type: functional, cell-based; outline: as §2
COLO 205 [9] = test: Effect on total C-Raf level in human COLO205 cells harboring B-Raf V600E mutant at 1 to 10measured after 18 hrs by Western blot analysis; type: functional, cell-based; outline: as §2
COLO 205 [10] = test: Effect on total MEK level in human COLO205 cells harboring B-Raf V600E mutant at 1 to 10measured after 18 hrs by Western blot analysis; type: functional, cell-based; outline: as §2
COLO 205 [11] = test: Effect on total ERK level in human COLO205 cells harboring B-Raf V600E mutant at 1 to 10measured after 18 hrs by Western blot analysis; type: functional, cell-based; outline: as §2
[12] = molecular target: T1, Dual specificity mitogen-activated protein kinase kinase; MEK1/2 (Homo sapiens); test: Inhibition of MEK phosphorylation in human COLO205 cells harboring B-Raf V600E mutant at 1 to 10 uM after 18 hrs by Western blot analysis; type: cell-based; outline: as §2

Chain of Serine/threonine-protein kinase B-raf (Homo sapiens) (P15056 whole entry): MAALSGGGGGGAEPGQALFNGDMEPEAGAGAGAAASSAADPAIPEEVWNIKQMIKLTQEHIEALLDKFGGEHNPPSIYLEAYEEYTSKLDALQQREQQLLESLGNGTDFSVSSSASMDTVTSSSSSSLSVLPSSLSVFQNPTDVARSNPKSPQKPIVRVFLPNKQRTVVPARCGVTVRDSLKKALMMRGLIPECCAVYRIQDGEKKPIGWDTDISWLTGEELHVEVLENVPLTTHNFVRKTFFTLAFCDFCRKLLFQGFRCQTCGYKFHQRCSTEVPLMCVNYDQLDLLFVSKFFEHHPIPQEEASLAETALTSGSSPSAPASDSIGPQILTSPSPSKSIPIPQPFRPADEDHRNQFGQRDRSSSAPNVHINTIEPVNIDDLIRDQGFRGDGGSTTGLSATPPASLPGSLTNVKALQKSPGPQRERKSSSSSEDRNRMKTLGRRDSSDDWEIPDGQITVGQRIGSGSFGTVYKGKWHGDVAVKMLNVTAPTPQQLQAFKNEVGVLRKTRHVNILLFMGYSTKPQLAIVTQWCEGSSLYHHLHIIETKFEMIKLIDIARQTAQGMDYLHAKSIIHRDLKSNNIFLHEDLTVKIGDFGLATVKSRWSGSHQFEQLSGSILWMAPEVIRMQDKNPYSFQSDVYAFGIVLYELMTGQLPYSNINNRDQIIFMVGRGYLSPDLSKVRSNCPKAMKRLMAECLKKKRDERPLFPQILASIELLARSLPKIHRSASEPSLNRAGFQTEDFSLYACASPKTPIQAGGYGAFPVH
T1 sequence (P36507 whole entry, looked up): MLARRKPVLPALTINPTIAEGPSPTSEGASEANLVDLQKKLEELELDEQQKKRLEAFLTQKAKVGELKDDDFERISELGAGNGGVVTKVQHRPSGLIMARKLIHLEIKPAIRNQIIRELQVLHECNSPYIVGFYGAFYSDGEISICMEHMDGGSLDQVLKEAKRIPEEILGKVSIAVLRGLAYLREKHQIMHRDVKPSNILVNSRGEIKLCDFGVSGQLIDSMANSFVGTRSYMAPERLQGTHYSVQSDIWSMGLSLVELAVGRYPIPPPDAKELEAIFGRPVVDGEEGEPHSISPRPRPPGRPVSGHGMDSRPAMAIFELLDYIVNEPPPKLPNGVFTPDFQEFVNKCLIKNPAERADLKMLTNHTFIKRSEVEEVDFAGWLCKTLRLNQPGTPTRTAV
T1 sequence (Q02750 whole entry, looked up): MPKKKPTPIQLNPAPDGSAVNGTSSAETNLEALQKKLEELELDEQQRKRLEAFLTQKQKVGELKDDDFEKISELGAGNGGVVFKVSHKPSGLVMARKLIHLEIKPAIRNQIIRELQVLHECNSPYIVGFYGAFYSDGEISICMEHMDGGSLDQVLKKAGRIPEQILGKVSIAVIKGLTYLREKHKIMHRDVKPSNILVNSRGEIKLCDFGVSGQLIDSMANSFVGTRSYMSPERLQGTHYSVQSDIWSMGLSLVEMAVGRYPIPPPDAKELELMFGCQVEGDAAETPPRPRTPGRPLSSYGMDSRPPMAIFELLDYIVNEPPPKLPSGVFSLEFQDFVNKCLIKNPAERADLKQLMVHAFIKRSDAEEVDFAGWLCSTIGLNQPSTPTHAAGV
Chain of Dual specificity mitogen-activated protein kinase kinase 1 (Homo sapiens) (Q02750 whole entry): as the sequence (Q02750 whole entry, looked up) above
Chain of RAF proto-oncogene serine/threonine-protein kinase (Homo sapiens) (P04049 whole entry): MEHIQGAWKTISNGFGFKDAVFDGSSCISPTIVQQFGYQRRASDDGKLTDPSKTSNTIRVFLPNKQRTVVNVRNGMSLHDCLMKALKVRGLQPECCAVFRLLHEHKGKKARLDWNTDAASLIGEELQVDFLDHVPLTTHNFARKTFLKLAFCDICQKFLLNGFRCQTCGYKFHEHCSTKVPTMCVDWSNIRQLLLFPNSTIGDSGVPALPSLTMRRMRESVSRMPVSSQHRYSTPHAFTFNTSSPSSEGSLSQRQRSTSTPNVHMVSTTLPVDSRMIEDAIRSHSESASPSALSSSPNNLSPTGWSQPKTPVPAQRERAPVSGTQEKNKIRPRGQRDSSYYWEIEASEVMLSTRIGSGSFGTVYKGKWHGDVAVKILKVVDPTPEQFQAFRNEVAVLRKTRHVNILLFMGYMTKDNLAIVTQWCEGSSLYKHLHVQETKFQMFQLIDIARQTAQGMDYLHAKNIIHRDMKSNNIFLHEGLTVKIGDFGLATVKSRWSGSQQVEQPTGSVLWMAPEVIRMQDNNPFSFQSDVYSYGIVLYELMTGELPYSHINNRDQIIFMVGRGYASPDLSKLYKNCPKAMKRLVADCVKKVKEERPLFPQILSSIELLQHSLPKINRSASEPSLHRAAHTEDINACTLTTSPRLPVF
Chain of Serine/threonine-protein kinase B-raf (Homo sapiens), P15056 [V600E] (P15056 whole entry V600E): as the sequence (P15056 whole entry) above, with V600E counted along it

inhibition [2] | inhibition [3] | inhibition [4] | inhibition (Homo sapiens) | Activity [6] | Activity [7] | inhibition [12] | Structure (SMILES) | growth inhibition (GI) (COLO 205 [1]) | growth inhibition (GI) (Malme-3M) | growth inhibition (GI) (SK-MEL-5) | growth inhibition (GI) (MDA-MB-435) | Activity (COLO 205 [5]) | Activity (COLO 205 [8]) | Activity (COLO 205 [9]) | Activity (COLO 205 [10]) | Activity (COLO 205 [11])
inactive | inactive | inactive | inactive | Active | Active |  | N=C1C2=C(NCCS2)C(=O)c2[nH]cc(CO)c21 | Active | Active | Active | Active | inactive |  |  |  | 
 |  |  |  |  |  | Active | CN(C)CCOc1ccc(-c2nc(-c3ccc4c(c3)CC/C4=N/O)c(-c3ccncc3)[nH]2)cc1 |  |  |  |  |  | inactive | inactive | inactive | inactive
inactive | inactive | inactive | inactive | Active |  |  | N=C1C2=C(NCC[S+]2[O-])C(=O)c2[nH]cc(CO)c21 (stereo unspecified) |  |  |  |  | inactive |  |  |  | 
inactive | inactive | inactive | inactive |  |  |  | CSC1=C(N)C(=O)c2[nH]cc(CO)c2C1=N | Active | Active | Active | Active | inactive |  |  |  | 
